Reference: ChEMBL document CHEMBL3877253, “Discovery of new hit-molecules targeting Plasmodium falciparum through a global SAR study of the 4-substituted-2-trichloromethylquinazoline antiplasmodial scaffold” (Eur J Med Chem, 2017)

Experiments:
[1] = Cytotoxicity against human HepG2 cells assessed as reduction in cell viability after 72 hrs by MTT assay; type: toxicity, cell-based
In short: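 HepG2 hepatocarcinoma cells in RPMI with 10% FBS, L-glutamine, penicillin/streptomycin, 37 °C, 6% CO2. Seeded 5.10^3 cells/well, 24 h attachment, then compounds added from DMSO (final under 0.5% v/v) at various concentrations for 72 h, triplicates. Wells checked microscopically for precipitate. MTT 0.5 mg/mL 2 h, formazan dissolved in DMSO, A570 (ref 630 nm). Viability as % of untreated cells; CC50 from dose–response curve.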

[2] = Selectivity index, ratio of CC50 for human HepG2 cells to IC50 for chloroquine/pyrimethamine/proguanil-resistant Plasmodium falciparum K1 infected in human erythrocytes; type: functional
Plasmodium falciparum = assay: Antiplasmodial activity against chloroquine/pyrimethamine/proguanil-resistant Plasmodium falciparum K1 infected in human erythrocytes after 72 hrs by SYBR Green 1 dye based fluorescence spectrophotometric method; type: functional, cell-based; conditions: K1, 72 h

| Compound | CC50 at 72 h [1] [µM] | Ratio CC50/IC50 [2] | IC50 (Plasmodium falciparum) [µM] |
| --- | --- | --- | --- |
| Clc1nc(C(Cl)(Cl)Cl)nc2ccccc12 | > 125 | >2.3 |  |
| O=C1C(O)=C([C@H]2CC[C@H](c3ccc(Cl)cc3)CC2)C(=O)c2ccccc21 [ATOVAQUONE] | > 15.6 | 15600 | 0.001 |
| Clc1ccc(Nc2cc(C(Cl)(Cl)Cl)nc3ccccc23)c(Cl)c1 | 11.7 | 9 | 1.3 |
| FC(F)(F)c1cccc(Nc2cc(C(Cl)(Cl)Cl)nc3ccccc23)c1 | 6.5 | 5 | 1.3 |
| C[C@H]1c2cccc(O)c2C(=O)C2=C(O)[C@]3(O)C(=O)C(C(N)=O)=C(O)[C@@H](N(C)C)[C@@H]3[C@@H](O)[C@@H]21.O [DOXYCYCLINE] |  | 3.3 |  |
| Clc1ccc(Sc2nc3ccccc3nc2C(Cl)(Cl)Cl)cc1 | 38.6 | 77.2 | 0.5 |
